The values that follow come from ChEMBL document CHEMBL1154122, “A comprehensive study of Sansalvamide A derivatives: The structure-activity relationships of 78 derivatives in two pancreatic cancer cell lines” (2009).

Square brackets hold non-standard residues; d marks the D form. Peptide text beside a SMILES is read from it. NMeF = CN[C@@H](Cc1ccccc1)C(=O)O; dNMeF = CN[C@H](Cc1ccccc1)C(=O)O; Cha = N[C@@H](CC1CCCCC1)C(=O)O; NMeL = CN[C@@H](CC(C)C)C(=O)O; dNMeL = CN[C@H](CC(C)C)C(=O)O; dNMeV = CN[C@@H](C(=O)O)C(C)C; Orn = NCCC[C@H](N)C(=O)O; Abu = CC[C@H](N)C(=O)O

Assay [1] can be described thus: Cytotoxicity against human PL45 cells after 56 hrs by [3H]thymidine uptake assay. The assay is classed as functional. Summed up:
(§1)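 Cells seeded at 2000–2500/well in DMEM with L-glutamine, 10% FBS and 1% penicillin-streptomycin. […] After 56 h, 3H-thymidine was added for 16 h more (72 h total), then cells were harvested and counted (CPM). Inhibition = 1 − CPM treated/DMSO; IC50 taken from curves, mean and SEM.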

For assay [2], the system named is BXPC-3. Kind of assay: Cytotoxicity against human BxPC3 cells after 56 hrs by [3H]thymidine uptake assay. The assay is classed as functional. An outline of the steps:
as §1

For the compound `CC(C)C[C@@H]1NC(=O)[C@H](CC(C)C)NC(=O)[C@@H](Cc2ccc(O)cc2)NC(=O)[C@H](CC(C)C)NC(=O)[C@H](C(C)C)NC1=O` (cyclo(LLVL[dY])), the “growth inhibition (GI)” value in assay [1] worked out at 11%; in assay [2], 35%.
Taken in the same sequence, the figures for `CC(C)C[C@@H]1NC(=O)[C@H](C(C)C)NC(=O)[C@H](CCCN)NC(=O)[C@H](CC(C)C)NC(=O)[C@@H](Cc2ccc(O)cc2)NC1=O` (cyclo(L[Orn]VL[dY])) were 0% and 0%.
For `CC(C)C[C@@H]1NC(=O)[C@@H](Cc2ccccc2)NC(=O)[C@H](C(C)C)NC(=O)[C@@H](CC(C)C)NC(=O)[C@@H](CC(C)C)NC1=O` (cyclo(L[dL][dL]V[dF])), in that order: 21% and 23%.
With `CC[C@@H]1NC(=O)[C@H](CC(C)C)NC(=O)[C@H](CC(C)C)NC(=O)[C@H](Cc2ccccc2)NC(=O)[C@H](CC(C)C)NC1=O` (cyclo([Abu]LFLL)), the “growth inhibition (GI)” value in assay [1] and in assay [2] was 0% throughout.
In the case of `CC[C@@H]1NC(=O)[C@H](CC(C)C)NC(=O)[C@H](CC(C)C)NC(=O)[C@H](Cc2ccccc2)NC(=O)[C@@H](CC(C)C)NC1=O` (cyclo([Abu][dL]FLL)), the results for the “growth inhibition (GI)” value in assay [1] and in assay [2] were 23% and 34%, respectively.
Taken in the same sequence, the figures for `CC(C)[C@@H]1NC(=O)[C@H](CC2CCCCC2)NC(=O)[C@H](CO)NC(=O)[C@H](Cc2ccccc2)NC(=O)[C@@H](Cc2ccccc2)N(C)C1=O` (cyclo([Cha]V[dNMeF]FS)) were 11% and 34%.
For `CC(C)C[C@@H]1NC(=O)[C@H](Cc2ccccc2)NC(=O)[C@H](CC(C)C)NC(=O)[C@@H](C(C)C)N(C)C(=O)[C@H](CC2CCCCC2)NC1=O` (cyclo([Cha][dNMeV]LFL)), in that order: 30% and 49%.
Take `CC(C)C[C@@H]1NC(=O)[C@H](CC(C)C)NC(=O)[C@H](Cc2ccccc2)N(C)C(=O)[C@H](CC(C)C)NC(=O)[C@H](C(C)C)NC1=O` (cyclo([NMeF]LLVL)): the results for the “growth inhibition (GI)” value in assay [1] and in assay [2] were 30% and 33%, respectively.
With `CC(C)C[C@@H]1C(=O)N[C@H](Cc2ccccc2)C(=O)N[C@H](CC(C)C)C(=O)N[C@H](CC(C)C)C(=O)N[C@H](C(C)C)C(=O)N1C` (cyclo([dF][dL][dL][dV][dNMeL])), the figures for the “growth inhibition (GI)” value in assay [1] and in assay [2] were 11% and 30%, respectively.
As for `CC(C)C[C@@H]1C(=O)N[C@H](CC(C)C)C(=O)N(C)[C@H](C(C)C)C(=O)N[C@H](CC(C)C)C(=O)N[C@H](Cc2ccccc2)C(=O)N1C` (cyclo([dF][dNMeL][dL][dNMeV][dL])), the “growth inhibition (GI)” value in assay [1] is recorded as 0%; in assay [2] it was 25%.
Taken in the same sequence, the figures for `CC(C)C[C@@H]1NC(=O)[C@H](C(C)C)NC(=O)[C@H](CC(C)C)N(C)C(=O)[C@@H](CC(C)C)NC(=O)[C@@H](Cc2ccccc2)NC1=O` (cyclo([dL][NMeL]VL[dF])) were 59% and 58%.
